Laboratory results published in PMC3895945 (Nuclear medicine and biology, 2013).
Values belong to the molecule of their own block, whether it stands above or below them.

Legend:
9L tumors [1] = assay: Dynamic small animal PET imaging in rats bearing 9L tumors; assay type: in vivo, Fisher rats; settings: for maximum tumor-to-muscle ratio: PET region-of-interest analysis; for maximum tumor-to-muscle ratio / time to maximum tumor uptake: 9L tumors; for time to maximum tumor uptake / tumor uptake kinetics and retention: PET time-activity curves; for tumor uptake kinetics and retention: result in words
9L glioma cells = assay: In vitro uptake studies in 9L cells; assay type: cell-based; settings: for uptake in 9L cells: result in words; for uptake relative to that of FET: 9L glioma cells, 5-120 min incubation at 37 °C
In short: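 9L gliosarcoma cells were grown in DMEM with 10 % FBS (37 °C, 5 % CO2) and plated at 2.0 × 10^5 cells/well 24 h ahead. Cells were washed with warm PBS containing Ca2+/Mg2+, then given radiolabeled test compound in PBS (~500,000 cpm/mL/well) at 37 °C for 5, 30, 60 or 120 min. They were washed with ice-cold PBS, lysed in 0.1N NaOH and gamma-counted. Uptake was normalised to protein (modified Lowry) as %uptake/100 μg protein, in triplicate.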

In vitro metabolism [2] = assay type: in vitro ADME, human
In short: (§1)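 Radiolabeled test compound (~3 MBq in 50 μL PBS) was added to 1.0 mL preheated blood or a PBS control at 37 °C. Rat blood was freshly drawn from anesthetized Fisher 344 rats into heparin (100 unit/mL); heparinized human blood had been stored at −70 °C. Aliquots taken at 5–120 min were deproteinized with 1 % picric acid and centrifuged. Supernatant was analysed by C-18 radio-HPLC. Percent intact compound versus time was fitted to first-order kinetics.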

9L tumors [3] = assay: In vivo biodistribution in Fisher rats with 9L glioma tumors; parameters: species or system Fischer 344 rats; settings: for Tissue distribution Tumor: 9L tumor; for tumor uptake kinetics and retention: biodistribution 30 to 60 min, result in words; for time to maximum uptake in the tumors: biodistribution, 9L tumors; for Tumor/Blood / Tumor/Brain / Tumor/Muscle: ratio
[4] = In vivo metabolism studies of FET prodrugs in Fisher 344 rats; settings: blood drawn 5 min after intravenous injection
In short: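 Fisher 344 rats received ~37 MBq radiolabeled test compound intravenously. Blood was drawn from the heart 5 min post-injection. 50 μL aliquots were deproteinized with 1 % picric acid and centrifuged at 12,000g. Supernatant was run on C-18 HPLC (CH3CN/0.1 % formic acid), and fractions were gamma-counted. Parent and radio-metabolites were identified by retention time.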

In vitro metabolism [5] = assay type: in vitro ADME, rat; settings: for half-life: Fisher 344, rat, fresh heparinized rat whole blood
In short: as §1

[6] = 30 min after intravenous injection
[7] = 60 min after intravenous injection
[8] = 30 min after intravenous injection, listed as FET-Ala([^18F]3)

Compound: C[C@H](NC(=O)[C@@H](N)Cc1ccc(OCC[18F])cc1)C(=O)O [FET-Ala ([^18F]3), O-(2-[^18F]fluoroethyl)-L-tyrosyl-L-alanine]
maximum tumor-to-muscle ratio (9L tumors [1]): 5
time to maximum tumor uptake (9L tumors [1]): ≤ 20 min
tumor uptake kinetics and retention (9L tumors [1]): long retention
half-life (In vitro metabolism [2]; human, heparinized human whole blood): 0.8 min
Tissue distribution Tumor (9L tumors [3]; [6]): 1.18 ± 0.10 % ID/g
Tissue distribution Tumor (9L tumors [3]; [7]): 1.10 ± 0.29 % ID/g
Tissue distribution Blood (9L tumors [3]; [6]): 0.72 ± 0.03 % ID/g
Tissue distribution Bone (9L tumors [3]; [6]): 0.41 ± 0.03 % ID/g
Tissue distribution Brain (9L tumors [3]; [6]): 0.31 ± 0.01 % ID/g
Tissue distribution Heart (9L tumors [3]; [6]): 0.67 ± 0.03 % ID/g
Tissue distribution Kidney (9L tumors [3]; [6]): 0.58 ± 0.02 % ID/g
Tissue distribution Liver (9L tumors [3]; [6]): 0.66 ± 0.02 % ID/g
Tissue distribution Lung (9L tumors [3]; [6]): 0.62 ± 0.02 % ID/g
Tissue distribution Muscle (9L tumors [3]; [6]): 0.54 ± 0.01 % ID/g
Tissue distribution Pancreas (9L tumors [3]; [6]): 3.06 ± 0.38 % ID/g
Tissue distribution Skin (9L tumors [3]; [6]): 0.69 ± 0.20 % ID/g
Tissue distribution Spleen (9L tumors [3]; [6]): 0.74 ± 0.06 % ID/g
Tissue distribution Blood (9L tumors [3]; [7]): 0.72 ± 0.03 % ID/g
Tissue distribution Bone (9L tumors [3]; [7]): 0.46 ± 0.03 % ID/g
Tissue distribution Brain (9L tumors [3]; [7]): 0.38 ± 0.02 % ID/g
Tissue distribution Heart (9L tumors [3]; [7]): 0.66 ± 0.03 % ID/g
Tissue distribution Kidney (9L tumors [3]; [7]): 0.57 ± 0.02 % ID/g
Tissue distribution Liver (9L tumors [3]; [7]): 0.65 ± 0.02 % ID/g
Tissue distribution Lung (9L tumors [3]; [7]): 0.61 ± 0.03 % ID/g
Tissue distribution Muscle (9L tumors [3]; [7]): 0.60 ± 0.03 % ID/g
Tissue distribution Pancreas (9L tumors [3]; [7]): 3.52 ± 0.26 % ID/g
Tissue distribution Skin (9L tumors [3]; [7]): 0.73 ± 0.16 % ID/g
Tissue distribution Spleen (9L tumors [3]; [7]): 0.71 ± 0.03 % ID/g
tumor uptake kinetics and retention (9L tumors [3]): long retention
time to maximum uptake in the tumors (9L tumors [3]): ≤ 30 min
Tumor/Blood (9L tumors [3]; [6]): 1.6
Tumor/Brain (9L tumors [3]; [6]): 3.8
Tumor/Muscle (9L tumors [3]; [6]): 2.2
Tumor/Blood (9L tumors [3]; [8]): 1.64 ± 0.15
Tumor/Brain (9L tumors [3]; [8]): 3.81 ± 0.35
Tumor/Muscle (9L tumors [3]; [8]): 2.18 ± 0.19
Tumor/Blood (9L tumors [3]; [7]): 1.53 ± 0.41
Tumor/Brain (9L tumors [3]; [7]): 2.89 ± 0.78
Tumor/Muscle (9L tumors [3]; [7]): 1.83 ± 0.49
uptake in 9L cells (9L glioma cells): negligible uptake
uptake relative to that of FET (9L glioma cells): less than 1%
metabolized to FET [4]: 79%
half-life (In vitro metabolism [5]): 5.8 min

Compound: N[C@@H](Cc1ccc(OCC[18F])cc1)C(=O)NCC(=O)O [FET-Gly ([^18F]2), O-(2-[^18F]fluoroethyl)-L-tyrosyl-L-glycine]
maximum tumor-to-muscle ratio (9L tumors [1]): 5
time to maximum tumor uptake (9L tumors [1]): ≤ 20 min
tumor uptake kinetics and retention (9L tumors [1]): washout
t1/2 Human blood (In vitro metabolism [2]; hydrolysis to FET in human blood at 37 °C, average of two experiments): 22.7 min
Tissue distribution Tumor (9L tumors [3]; [6]): 0.81 ± 0.30 % ID/g
Tissue distribution Tumor (9L tumors [3]; [7]): 0.56 ± 0.33 % ID/g
Tissue distribution Blood (9L tumors [3]; [6]): 0.72 ± 0.02 % ID/g
Tissue distribution Bone (9L tumors [3]; [6]): 0.41 ± 0.01 % ID/g
Tissue distribution Brain (9L tumors [3]; [6]): 0.33 ± 0.02 % ID/g
Tissue distribution Heart (9L tumors [3]; [6]): 0.67 ± 0.03 % ID/g
Tissue distribution Kidney (9L tumors [3]; [6]): 0.57 ± 0.01 % ID/g
Tissue distribution Liver (9L tumors [3]; [6]): 0.67 ± 0.02 % ID/g
Tissue distribution Lung (9L tumors [3]; [6]): 0.59 ± 0.01 % ID/g
Tissue distribution Muscle (9L tumors [3]; [6]): 0.52 ± 0.04 % ID/g
Tissue distribution Pancreas (9L tumors [3]; [6]): 2.74 ± 0.39 % ID/g
Tissue distribution Skin (9L tumors [3]; [6]): 0.44 ± 0.03 % ID/g
Tissue distribution Spleen (9L tumors [3]; [6]): 0.76 ± 0.05 % ID/g
Tissue distribution Blood (9L tumors [3]; [7]): 0.74 ± 0.06 % ID/g
Tissue distribution Bone (9L tumors [3]; [7]): 0.45 ± 0.04 % ID/g
Tissue distribution Brain (9L tumors [3]; [7]): 0.47 ± 0.06 % ID/g
Tissue distribution Heart (9L tumors [3]; [7]): 0.68 ± 0.05 % ID/g
Tissue distribution Kidney (9L tumors [3]; [7]): 0.57 ± 0.05 % ID/g
Tissue distribution Liver (9L tumors [3]; [7]): 0.66 ± 0.05 % ID/g
Tissue distribution Lung (9L tumors [3]; [7]): 0.62 ± 0.06 % ID/g
Tissue distribution Muscle (9L tumors [3]; [7]): 0.67 ± 0.06 % ID/g
Tissue distribution Pancreas (9L tumors [3]; [7]): 2.92 ± 0.44 % ID/g
Tissue distribution Skin (9L tumors [3]; [7]): 0.46 ± 0.01 % ID/g
Tissue distribution Spleen (9L tumors [3]; [7]): 0.80 ± 0.12 % ID/g
washout from 9L tumors (9L tumors [3]; at 60 min (from 30 min)): 31%
time to maximum uptake in the tumors (9L tumors [3]): ≤ 30 min
Tumor/Blood (9L tumors [3]; [6]): 1.13 ± 0.42
Tumor/Brain (9L tumors [3]; [6]): 2.45 ± 0.92
Tumor/Muscle (9L tumors [3]; [6]): 1.56 ± 0.59
Tumor/Blood (9L tumors [3]; [7]): 0.76 ± 0.45
Tumor/Brain (9L tumors [3]; [7]): 1.19 ± 0.72
Tumor/Muscle (9L tumors [3]; [7]): 0.84 ± 0.50
uptake in 9L cells (9L glioma cells): negligible uptake
uptake relative to that of FET (9L glioma cells): less than 1%
metabolized to FET [4]: 72%
t1/2 Rat blood (In vitro metabolism [5]; hydrolysis to FET in rat blood at 37 °C, average of two experiments): 17.3 min

Compound: CC(=O)N[C@@H](Cc1ccc(OCC[18F])cc1)C(=O)O [AcFET ([^18F]4), N-acetyl O-(2-[^18F]fluoroethyl)-L-tyrosine]
maximum tumor-to-muscle ratio (9L tumors [1]): < 5
time to maximum tumor uptake (9L tumors [1]): 60 min
tumor uptake kinetics and retention (9L tumors [1]): slower kinetics
stability in human blood (In vitro metabolism [2]; human blood, 37 °C): completely stable
Tissue distribution Tumor (9L tumors [3]; [6]): 0.61 ± 0.13 % ID/g
Tissue distribution Tumor (9L tumors [3]; [7]): 0.85 ± 0.09 % ID/g
Tissue distribution Blood (9L tumors [3]; [6]): 0.69 ± 0.03 % ID/g
Tissue distribution Bone (9L tumors [3]; [6]): 0.32 ± 0.01 % ID/g
Tissue distribution Brain (9L tumors [3]; [6]): 0.26 ± 0.01 % ID/g
Tissue distribution Heart (9L tumors [3]; [6]): 0.60 ± 0.03 % ID/g
Tissue distribution Kidney (9L tumors [3]; [6]): 0.70 ± 0.07 % ID/g
Tissue distribution Liver (9L tumors [3]; [6]): 0.64 ± 0.01 % ID/g
Tissue distribution Lung (9L tumors [3]; [6]): 0.55 ± 0.04 % ID/g
Tissue distribution Muscle (9L tumors [3]; [6]): 0.45 ± 0.02 % ID/g
Tissue distribution Pancreas (9L tumors [3]; [6]): 2.54 ± 0.11 % ID/g
Tissue distribution Skin (9L tumors [3]; [6]): 0.48 ± 0.01 % ID/g
Tissue distribution Spleen (9L tumors [3]; [6]): 0.66 ± 0.02 % ID/g
Tissue distribution Blood (9L tumors [3]; [7]): 0.62 ± 0.01 % ID/g
Tissue distribution Bone (9L tumors [3]; [7]): 0.33 ± 0.01 % ID/g
Tissue distribution Brain (9L tumors [3]; [7]): 0.36 ± 0.03 % ID/g
Tissue distribution Heart (9L tumors [3]; [7]): 0.56 ± 0.02 % ID/g
Tissue distribution Kidney (9L tumors [3]; [7]): 0.57 ± 0.05 % ID/g
Tissue distribution Liver (9L tumors [3]; [7]): 0.56 ± 0.01 % ID/g
Tissue distribution Lung (9L tumors [3]; [7]): 0.51 ± 0.01 % ID/g
Tissue distribution Muscle (9L tumors [3]; [7]): 0.49 ± 0.01 % ID/g
Tissue distribution Pancreas (9L tumors [3]; [7]): 2.23 ± 0.51 % ID/g
Tissue distribution Skin (9L tumors [3]; [7]): 0.44 ± 0.01 % ID/g
Tissue distribution Spleen (9L tumors [3]; [7]): 0.65 ± 0.06 % ID/g
tumor uptake kinetics and retention (9L tumors [3]): slower uptake kinetics
Tumor/Blood (9L tumors [3]; [6]): 0.88 ± 0.19
Tumor/Brain (9L tumors [3]; [6]): 2.35 ± 0.51
Tumor/Muscle (9L tumors [3]; [6]): 1.36 ± 0.30
Tumor/Blood (9L tumors [3]; [7]): 1.37 ± 0.15
Tumor/Brain (9L tumors [3]; [7]): 2.36 ± 0.32
Tumor/Muscle (9L tumors [3]; [7]): 1.73 ± 0.19
uptake in 9L cells (9L glioma cells): negligible uptake
uptake relative to that of FET (9L glioma cells): less than 1%
metabolized to FET [4]: 66%
half-life (In vitro metabolism [5]): 77.5 min

More lines, main results first:

maximum tumor-to-muscle ratio (9L tumors [1]): 5
time to maximum tumor uptake (9L tumors [1]): ≤ 20 min
tumor uptake kinetics and retention (9L tumors [1]): long retention
Compound: N[C@@H](Cc1ccc(OCC[18F])cc1)C(=O)O [FET ([^18F]1), O-(2-[^18F]fluoroethyl)-L-tyrosine, reference compound]
uptake in 9L cells (9L glioma cells): high uptake

tumor uptake kinetics and retention (9L tumors [1]): continuously increasing tumor uptake
Compound: O=C[C@H]([18F])[C@@H](O)[C@H](O)[C@H](O)CO [FDG, 2-[^18F]fluoro-2-deoxy-D-glucose, reference compound]
